Measured values as given in ChEMBL document CHEMBL3271963, “Relationship between analgetic ED50 dose and time-course brain levels N-alkylnormeperidine homologues” (J Med Chem, 1976).

Tests used:
[1] = tested on: Liver; assay: Drug metabolism in iv dosed Swiss-Webster mouse liver measured per gram of tissue over 5 to 45 mins; type: ADME, organism-based; conditions: in vivo
Summary of the method: (§1)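 Mice received a single iv bolus of the ³H-labelled N-alkylnormeperidine into the lateral tail vein (0.033 ml/10 g), with 6 animals per time point. Livers were taken at 5, 10, 20, 30 and 45 min, homogenised in 0.01 N HCl, and spiked with unlabelled parent, normeperidine and a [¹⁴C] internal standard. Samples were basified to pH 12, extracted into C₆H₆ and separated by TLC. Parent and normeperidine were quantified by ³H/¹⁴C ratio, corrected for 5.8% (v/w) residual blood, and integrated over 5–45 min.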

[2] = tested on: Mus musculus; assay: Analgetic potency in iv dosed Swiss-Webster mouse; type: functional
[3] = tested on: Liver; assay: Drug metabolism in iv dosed Swiss-Webster mouse liver assessed as norme-peridine concentration measured per gram of tissue over 5 to 45 mins; type: ADME, organism-based; conditions: in vivo; summary of the method: as §1
[4] = tested on: Mus musculus; assay: Analgetic potency in iv dosed Swiss-Webster mouse relative to meperidine; type: functional
[5] = tested on: Brain; assay: Drug uptake in iv dosed Swiss-Webster mouse brain measured per gram of tissue; type: ADME, organism-based; conditions: in vivo
Summary of the method: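 Mice received a single iv bolus of the ³H-labelled compound into the tail vein (0.033 ml/10 g). Whole brains were removed at 5, 10, 20, 30 and 45 min (n = 6 per point) and homogenised in 0.01 N HCl with unlabelled carriers and a [¹⁴C]-N-butylnormeperidine internal standard. Samples were basified to pH 12, extracted into benzene and run on TLC. Levels came from ³H/¹⁴C ratios against a standard curve, expressed per gram, with area under the concentration-time curve.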

SMILES	Drug metabolism [1]	ED50 [2]	Drug metabolism [3]	Ratio [4]	Drug uptake [5]
CCOC(=O)C1(c2ccccc2)CCN(C)CC1.Cl [MEPERIDINE HYDROCHLORIDE]	926.7 nmol·min	32.8 µmol/kg	1733.1 nmol·min	–	–
CCCCN1CCC(C(=O)OCC)(c2ccccc2)CC1.Cl	83.8 nmol·min	19.1 µmol/kg	121.7 nmol·min	1.7	274 nmol·min/g
CCCCCCN1CCC(C(=O)OCC)(c2ccccc2)CC1.Cl	153.3 nmol·min	3.7 µmol/kg	17.9 nmol·min	8.8	126 nmol·min/g
CCCN1CCC(C(=O)OCC)(c2ccccc2)CC1.Cl	263.3 nmol·min	45.9 µmol/kg	917.7 nmol·min	0.7	828 nmol·min/g
